This is an account of results in ChEMBL document CHEMBL1909521, “A class of novel N-(1-methyl-β-carboline-3-carbonyl)-N'-(aminoacid-acyl)-hydrazines: aromatization leaded design, synthesis, in vitro anti-platelet aggregation/in vivo anti-thrombotic evaluation and 3D QSAR analysis” (Eur J Med Chem, 2011).

Experiment [1] can be described thus: Antiaggregatory activity in pig platelets assessed as inhibition of adenosine diphosphate-induced platelet aggregation after 5 mins. Type of experiment: functional, cell-based. The settings on record: Sus scrofa. Summed up: (§1)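 Pig blood (6 pigs) was spun at 1000 rpm for 10 min to give PRP, then 1500 rpm for 10 min to give PPP. PRP was adjusted to 2×10^8 platelets/ml with autologous PPP. Compound (final 100 µM to 0.001 µM, diluted in NS) or NS was added before agonist: ADP 10 µM, AA 350 µM or PAF 0.1 µM final. Aggregation was read optically at 37 °C for 5 min, in sixplicate. IC50 came from the concentration–inhibition curve.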

The test system of experiment [2] is Rattus norvegicus. Nature of the experiment: Antithrombotic activity in po dosed Wister rat assessed as reduction of thrombus weight. It is filed as functional, organism-based.
Experiment [3] concerns Rattus norvegicus. Nature of the experiment: Antithrombotic activity in Wister rat assessed as reduction of thrombus weight at 0.1 nmol/kg, po (reference value: 31.87 +/- 1.71 mg). Type of experiment: functional.
In experiment [4] the test system is Rattus norvegicus. Kind of experiment: Antithrombotic activity in Wister rat assessed as reduction of thrombus weight at 0.01 nmol/kg, po (reference value: 31.87 +/- 1.71 mg). Type of experiment: functional.
Experiment [5] is described as follows: Antiaggregatory activity in pig platelets assessed as inhibition of platelet-activating factor-induced platelet aggregation after 5 mins. It is filed as functional, cell-based. The settings on record: Sus scrofa. In short, it runs like this: as §1
Experiment [6] concerns Rattus norvegicus. Nature of the experiment: Antithrombotic activity in Wister rat assessed as reduction of thrombus weight at 1 nmol/kg, po (reference value: 31.87 +/- 1.71 mg). It is filed as functional.
A short description of experiment [7]: Antiaggregatory activity in pig platelets assessed as inhibition of arachidonic acid-induced platelet aggregation after 5 mins. The conditions noted are these: Sus scrofa. It is filed as functional, cell-based. In short, it runs like this:
as §1

In experiment [8] the test system is Rattus norvegicus. Kind of experiment: Antithrombotic activity in Wister rat assessed as reduction of thrombus weight at 160 to 165 umol/kg, po (reference value: 31.87 +/- 1.71 mg). Type of experiment: functional.

As for `Cc1nc(C(=O)NNC(=O)[C@@H](N)C(C)C)cc2c1[nH]c1ccccc12`, the IC50 in experiment [1] worked out at 20.8 µM; in experiment [5] it was 2 µM; in experiment [7], 0.3 µM. The Activity result in the experiment with Rattus norvegicus [2] is “Dose-dependent effect”; in the experiment with Rattus norvegicus [3] it was 23.8 mg; in the experiment with Rattus norvegicus [4], 27.12 mg; in the experiment on Rattus norvegicus [6], 18.3 mg.

In the case of `CC(=O)Oc1ccccc1C(=O)O` [ASPIRIN], in the experiment on Rattus norvegicus [8], the Activity worked out at 18.86 mg.

One may read the IC50 as the midpoint of a concentration-inhibition curve.
